We go through two substances from article PMC6422976 (Osteoporosis International, 2018).

The nature of data set [1]: Safety: treatment emergent adverse events in healthy women. The format is in vivo, human. The settings on record: single 20 μg s.c.; for TEAE: General disorders and administration site conditions: number of subjects (%). A digest of the protocol:
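Healthy women received single 20 μg/80 μL s.c. injections in each cross-over period. Monitoring covered physical examinations, vital signs, ECGs, pulse oximetry, adverse events, injection-site reactions and clinical laboratory tests. Adverse events in the washout were assigned to the preceding treatment. Results were summarised per treatment arm as subject counts; Fisher's exact test.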

Data set [2] is described as follows: Comparative single-dose PK of teriparatide. The format is in vivo, human. Conditions: for tlast / Cmax / tmax / AUC0-tlast: single 20 μg/80 μL s.c. dose, N = 51; for tlast: AM ± SD; for Cmax: ELISA; for Cmax / AUC0-tlast: GM (GCV%); for tmax: Median (Minimum, Maximum); for AUC0-tlast: abdomen, PTH(1-34) ELISA. A digest of the protocol: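 Randomised, double-blind, two-period, two-sequence cross-over in healthy women aged 18–55 y (BMI 18.5–27.0 kg/m2). Single 20 μg/80 μL s.c. abdominal injection of test or reference teriparatide at hour 0, with a 24 h washout. Plasma sampled pre-dose and at 10–240 min. High-sensitivity human PTH(1-34) ELISA. Non-compartmental parameters; ANOVA on ln values; geometric mean test/reference ratios with 94.12% CI (α 0.0294, two-stage design).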

A further data set concerns serum calcium. The data set is described as follows: Serum calcium. Format: in vivo, human. Conditions: for Serum-corrected calcium Cmax, mean / Serum-corrected calcium tmax, mean / Serum-corrected calcium AUC0-tlast, geom. mean / Serum-corrected calcium Cmax, geom. mean / Serum-corrected calcium AUC0-tlast, median / Serum-corrected calcium Cmax, median / Serum-corrected calcium tmax, median: single 20 μg/80 μL s.c. injection, healthy women, N = 53; for Serum-corrected calcium Cmax, mean / Serum-corrected calcium tmax, mean: arithmetic mean; for Serum-corrected calcium AUC0-tlast, geom. mean / Serum-corrected calcium Cmax, geom. mean: geometric mean. A digest of the protocol: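 Serum drawn within 2.5 h before dosing and at 120, 180 and 240 min and 6, 8 and 12 h after a single 20 μg/80 μL s.c. dose. Total calcium measured photometrically via the NM-BAPTA complex under alkaline conditions (LLOQ 0.8 mg/dl). Values albumin-corrected as Ca (mmol/L) + ((40 − ALB (g/L)) × 0.02). AUC0-tlast, Cmax and tmax calculated.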

The conditions of data set [3]: after at least 12 months of treatment, 20 μg daily s.c. doses; cited from earlier work.
Where [4] appears, read: RGB-10/reference, two-stage design.
Where [5] appears, read: RGB-10/reference, two-stage design, acceptance range 80.00–125.00%.
Setting [6] is: geometric mean ratio = 100 * (RGB-10/reference).
The mark [7] stands for this setting: geometric least-squares mean from ANOVA, single 20 μg s.c., healthy women.

In the case of teriparatide [RGB-10], in data set [1], the “TEAE: General disorders and administration site conditions” value is 13 (24%); the “serious adverse events (SAEs)” value was “no SAEs observed”. The bioequivalence conclusion result in data set [2] (94.12% CIs of GMRs of AUC0-tlast and Cmax within 80–125%) was “bioequivalent”. Besides, in data set [2] (setting [4]), the “94.12% CI of GMR, AUC0-inf” value is 83.75–96.33% and the “94.12% CI of GMR, t1/2” value is 83.28–100.29%. Also, in data set [2] (setting [5]), the “94.12% CI of GMR, AUC0-tlast” value is on record as 85.20–98.60% and the “94.12% CI of GMR, Cmax” value is 85.51–99.52%. For the same substance, in data set [2] (based on GMR, plasma), the “extent, total extent and peak teriparatide exposure (AUC0-tlast, AUC0-inf, Cmax) lower than for the reference” value fell in the range of 8 to 10%. In data set [2] (setting [6]), the “GMR% AUC0-inf” value is reported as 89.82%, the “GMR% AUC0-tlast” value turned out to be 91.66%, the “GMR% Cmax” value was determined as 92.25% and the “GMR% t1/2” value was 91.39%. Moreover, in data set [2] (healthy women), the tlast came out at 2.49 ± 0.729 h; the Cmax is reported as 82.4 (40.1%) pg/mL; the tmax is recorded as 0.334 (0.166, 0.585) h; the AUC0-tlast was 91.8 (40.9%) pg*h/mL. In data set [2] (in vivo), the “half-life shorter than for the reference” value was found to be 9%, the “mean CL/F higher than for the reference product” value is given as “approximately 13%” and the “mean Vz/F compared with the reference” value was “similar”. Also, in the data set with serum calcium (RGB-10/reference), the “95% CIs of the GMR of corrected calcium” value is reported as 99–101%, the “GMR of serum calcium AUC” value is given as 99.93% and the “GMR of serum calcium Cmax” value was 99.87%. For the same substance, the “median difference of serum calcium tmax” value in the data set on serum calcium (RGB-10 versus reference) is 0.001. In addition, in the data set with serum calcium, the “Serum-corrected calcium Cmax, mean” value is reported as 2.35 mmol/L; the “Serum-corrected calcium tmax, mean” value worked out at 5.21 h; the “Serum-corrected calcium AUC0-tlast, geom. mean” value was determined as 27.59 mmol·h/L; the “Serum-corrected calcium Cmax, geom. mean” value was 2.35 mmol/L. Also, in the data set on serum calcium, the “Serum-corrected calcium AUC0-tlast, median” value turned out to be 27.56 mmol·h/L; the “Serum-corrected calcium Cmax, median” value is on record as 2.34 mmol/L; the “Serum-corrected calcium tmax, median” value was 6.00 h.

Turning to “teriparatide [Reference, reference compound]”, the “TEAE: General disorders and administration site conditions” value in data set [1] is 8 (15%). Also, the “patients with anti-teriparatide antibodies” value in data set [3] was 2.8%. In data set [2] (setting [7]), the “AUC0-inf, geometric LSM” value worked out at 0.11566 ng·h/mL; the “AUC0-tlast, geometric LSM” value was 0.10086 ng·h/mL; the “Cmax, geometric LSM” value is 0.09018 ng/mL; the “t1/2, geometric LSM” value turned out to be 0.72 h. Besides, in data set [2] (healthy women), the tlast stood at 2.58 ± 0.707 h; the Cmax was 89.2 (37.1%) pg/mL; the tmax is on record as 0.417 (0.167, 0.667) h; the AUC0-tlast is 99.0 (35.0%) pg*h/mL. Moreover, in the data set with serum calcium, the “Serum-corrected calcium Cmax, mean” value is on record as 2.35 mmol/L; the “Serum-corrected calcium tmax, mean” value amounted to 5.03 h; the “Serum-corrected calcium AUC0-tlast, geom. mean” value stood at 27.61 mmol·h/L; the “Serum-corrected calcium Cmax, geom. mean” value is given as 2.35 mmol/L. For the same substance, in the data set with serum calcium, the “Serum-corrected calcium AUC0-tlast, median” value is 27.56 mmol·h/L; the “Serum-corrected calcium Cmax, median” value worked out at 2.34 mmol/L; the “Serum-corrected calcium tmax, median” value worked out at 6.00 h.
